Here are results for five compounds from ChEMBL document CHEMBL4346663, “N-Cinnamoylanthranilates as human TRPA1 modulators: Structure-activity relationships and channel binding sites” (Eur J Med Chem, 2019).

Calls of active or inactive are those of the source. No cut-off for these calls is given here.

Data set [1] relates to Transient receptor potential cation channel subfamily A member 1 (Homo sapiens), O75762 [C621A]. The experiment in a line: Agonist activity at human TRPA1 […] mutant expressed in HEK293 cells assessed as Ca2+ influx at 1 uM by fluorescence assay. It counts as cell-based.
Chain of Transient receptor potential cation channel subfamily A member 1 (Homo sapiens), O75762 [C621A] (O75762 whole entry C621A): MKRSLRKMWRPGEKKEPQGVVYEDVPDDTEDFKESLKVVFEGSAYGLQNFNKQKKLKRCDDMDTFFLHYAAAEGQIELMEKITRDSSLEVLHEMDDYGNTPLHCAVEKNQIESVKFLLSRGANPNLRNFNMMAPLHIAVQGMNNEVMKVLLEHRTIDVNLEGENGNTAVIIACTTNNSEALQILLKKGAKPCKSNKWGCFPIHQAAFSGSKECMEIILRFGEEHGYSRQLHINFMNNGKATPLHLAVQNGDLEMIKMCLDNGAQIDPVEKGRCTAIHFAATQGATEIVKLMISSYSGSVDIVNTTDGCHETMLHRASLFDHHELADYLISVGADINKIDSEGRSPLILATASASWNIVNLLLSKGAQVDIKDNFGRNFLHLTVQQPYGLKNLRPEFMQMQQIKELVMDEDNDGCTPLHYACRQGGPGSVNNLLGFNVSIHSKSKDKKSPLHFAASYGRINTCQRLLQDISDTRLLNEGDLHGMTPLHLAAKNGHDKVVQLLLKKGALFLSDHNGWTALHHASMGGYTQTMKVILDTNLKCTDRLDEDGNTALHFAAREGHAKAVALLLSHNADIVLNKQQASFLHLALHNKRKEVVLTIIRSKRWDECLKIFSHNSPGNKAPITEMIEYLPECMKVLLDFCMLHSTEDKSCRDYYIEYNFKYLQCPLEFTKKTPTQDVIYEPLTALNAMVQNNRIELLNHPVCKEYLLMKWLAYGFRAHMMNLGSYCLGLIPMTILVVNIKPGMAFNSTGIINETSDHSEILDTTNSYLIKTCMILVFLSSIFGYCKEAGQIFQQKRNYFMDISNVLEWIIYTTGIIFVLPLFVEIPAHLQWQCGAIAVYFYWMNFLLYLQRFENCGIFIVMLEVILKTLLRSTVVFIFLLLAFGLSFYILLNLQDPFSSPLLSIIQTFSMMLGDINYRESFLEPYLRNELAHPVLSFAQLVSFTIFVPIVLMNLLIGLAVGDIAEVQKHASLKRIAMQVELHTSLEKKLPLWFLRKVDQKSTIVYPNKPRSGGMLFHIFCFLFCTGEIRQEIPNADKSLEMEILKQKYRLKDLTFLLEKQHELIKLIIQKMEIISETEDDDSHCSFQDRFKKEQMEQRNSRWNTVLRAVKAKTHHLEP
Data set [2] addresses T1, Transient receptor potential cation channel subfamily A member 1 (Homo sapiens, UniProt O75762). The experiment in a line: Agonist activity at human TRPA1 expressed in HEK293 cells assessed as increase in calcium influx by Fluo-3/acetoxymethyl ester dye based FLIPR analysis. It counts as cell-based.
In data set [3] the target is T1, Transient receptor potential cation channel subfamily A member 1. The experiment in a line: Agonist activity at human TRPA1 expressed in HEK293 cells assessed as increase in calcium influx by Fluo-4-AM dye based fluorescence assay. The format is cell-based. Particulars: read-out: EC50. The method in brief:
(§1)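 Stably transfected hTRPA1- or hTRPM8-HEK293 cells on poly-D-lysine plates for 48 h, loaded with Fluo-4AM (2 µM, 45 min, dark, room temperature), in isotonic HEPES buffer pH 7.4. FlexStation 240 s run: 20 s baseline, compound added, calcimycin added at 180 s. ΔRFU expressed as % calcimycin, DMSO-subtracted. Screening N = 3. Dose-response curves fitted for logEC50 (N = 3 in duplicate or triplicate).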

Data set [4] deals with Transient receptor potential cation channel subfamily A member 1 (Homo sapiens), O75762 [F909A]. Nature of the data set: Agonist activity at human TRPA1 Phe909Ala mutant expressed in HEK293 cells assessed as Ca2+ influx at 1 uM by fluorescence assay. The format is cell-based. The method in brief:
(§2)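 HEK293 cells stably expressing hTRPA1 point mutants (C621A, F909A or F944A), single-cell cloned under G418 selection. Cells plated on poly-D-lysine for 48 h, loaded with Fluo-4AM 2 µM for 45 min at room temperature. FlexStation read (ex 485/em 538 nm): 20 s baseline, compound added, calcimycin added at 180 s. Response expressed as % calcimycin from ΔRFU, vehicle-subtracted, and compared with wild-type hTRPA1 cells.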

For data set [5], the target named is T1, Transient receptor potential cation channel subfamily A member 1. The experiment in a line: Agonist activity at human TRPA1 expressed in HEK293 cells assessed as increase in calcium influx by FLIPR analysis. The format is cell-based. The procedure, abridged:
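Stably transfected hTRPA1-HEK293 cells plated on poly-D-lysine at 12500 cells per well, grown 48 h, loaded with 2 µM Fluo-4AM for 45 min in the dark at room temperature. Assayed in isotonic HEPES buffer (pH 7.4) on a plate reader, ex 485/em 538 nm. Compound added at 20 s, calcimycin at 180 s. ΔRFU taken as % calcimycin after DMSO subtraction. Three independent experiments.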

The test system of data set [6] is Transient receptor potential cation channel subfamily A member 1 (Homo sapiens), O75762 [F909A]. Nature of the data set: Antagonist activity at human TRPA1 Phe909Ala mutant expressed in HEK293 cells assessed as Ca2+ influx at 100 uM by fluorescence assay. The format is cell-based. The procedure, abridged:
(§3)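 hTRPA1 F909A or F944A mutant HEK293 stable clones, loaded with Fluo-4AM (2 µM, 45 min, room temperature). Compound pre-incubated 10 min before the standard agonist was added. FlexStation fluorescence (485/538 nm). ΔRFU normalized to the standard agonist response set at 100 %, after DMSO vehicle subtraction.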

Data set [7] relates to Transient receptor potential cation channel subfamily A member 1 (Homo sapiens), O75762 [F944A]. Nature of the data set: Antagonist activity at human TRPA1 Phe944Ala mutant expressed in HEK293 cells assessed as Ca2+ influx at 100 uM by fluorescence assay. It counts as cell-based. The method in brief: as §3
Chain of Transient receptor potential cation channel subfamily A member 1 (Homo sapiens), O75762 [F944A] (O75762 whole entry F944A): as the sequence (O75762 whole entry C621A) above, with A621C, F944A counted along it
The target of data set [8] is T1, Transient receptor potential cation channel subfamily A member 1. The experiment in a line: Antagonist activity at human TRPA1 expressed in HEK293 cells assessed as inhibition of CA-induced increase in calcium influx incubated for 10 mins prior to CA addition by Fluo-4-AM dye based fluorescence assayy. The format is cell-based.
Data set [9] deals with Transient receptor potential cation channel subfamily A member 1 (Homo sapiens), O75762 [F909A]. Nature of the data set: Agonist activity at human TRPA1 Phe909Ala mutant expressed in HEK293 cells assessed as Ca2+ influx […] fluorescence assay. It counts as cell-based. The procedure, abridged: as §2
Chain of Transient receptor potential cation channel subfamily A member 1 (Homo sapiens), O75762 [F909A] (O75762 whole entry F909A): as the sequence (O75762 whole entry C621A) above, with A621C, F909A counted along it
Data set [10] has as its system Transient receptor potential cation channel subfamily A member 1 (Homo sapiens), O75762 [F944A]. Nature of the data set: Agonist activity at human TRPA1 Phe944Ala mutant expressed in HEK293 cells assessed as Ca2+ influx […] by fluorescence assay. It counts as cell-based. The method in brief:
as §2

The target in data set [11] is T1, Transient receptor potential cation channel subfamily A member 1. The experiment in a line: Agonist activity at human TRPA1 expressed in CHO cells assessed as increase in calcium influx by Fluo-4-AM dye based fluorescence assay. It counts as cell-based.
Data set [12] deals with Transient receptor potential cation channel subfamily A member 1 (Homo sapiens), O75762 [C621A]. The experiment in a line: Agonist activity at human TRPA1 […] mutant expressed in HEK293 cells assessed as Ca2+ influx […] by fluorescence assay. It counts as cell-based. The method in brief:
as §2

Data set [13] relates to Transient receptor potential cation channel subfamily A member 1 (Homo sapiens), O75762 [F944A]. Nature of the data set: Agonist activity at human TRPA1 Phe944Ala mutant expressed in HEK293 cells assessed as Ca2+ influx at 30 uM by fluorescence assay. The format is cell-based. The procedure, abridged: as §2
The subject of data set [14] is Transient receptor potential cation channel subfamily A member 1 (Homo sapiens), O75762 [F909A]. The experiment in a line: Agonist activity at human TRPA1 Phe909Ala mutant expressed in HEK293 cells assessed as Ca2+ influx at 30 uM by fluorescence assay. It counts as cell-based. The method in brief:
as §2

In data set [15] the target is T2, Transient receptor potential cation channel subfamily M member 8 (Homo sapiens, UniProt Q7Z2W7). Nature of the data set: Antagonist activity at human TRPM8 expressed in HEK293 cells assessed as increase in calcium influx at 30 uM incubated for 10 mins prior to WS5 challenge by Fluo-4-AM dye based fluorescence assay relative to WS5. The format is cell-based. More on the design: scale not given: the % may be the effect or the level left. The method in brief:
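hTRPM8-HEK293 cells loaded with Fluo-4AM (2 µM, 45 min). Test compound pre-incubated 10 min before WS5 standard agonist. FlexStation fluorescence at 485/538 nm. ΔRFU given as % of WS5 response after DMSO vehicle subtraction. N = 3. IC50 from dose-response curves.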

The target of data set [16] is T2, Transient receptor potential cation channel subfamily M member 8. Nature of the data set: Agonist activity at human TRPM8 expressed in HEK293 cells assessed as increase in calcium influx at 3 uM by Fluo-4-AM dye based fluorescence assay relative to calcimycin. The format is cell-based. The procedure, abridged: as §1
Data set [17] can be described thus: Dissociation constant, pKa of the compound at pH 7.4. The format is physicochemical.
Data set [18] deals with T1, Transient receptor potential cation channel subfamily A member 1. Nature of the data set: Antagonist activity at human TRPA1 expressed in HEK293 cells assessed as increase in calcium influx at 3 uM incubated for 10 mins prior to CA challenge by Fluo-4-AM dye based fluorescence assay […]. The format is cell-based.
The target is the same in data set [19]. The experiment in a line: Agonist activity at human TRPA1 expressed in HEK293 cells assessed as increase in calcium influx at 30 uM by Fluo-4-AM dye based fluorescence assay relative to calcimycin. The format is cell-based. The method in brief:
as §1

T1 sequence (O75762 whole entry): as the sequence (O75762 whole entry C621A) above, with A621C counted along it
T2 sequence (Q7Z2W7 whole entry, looked up): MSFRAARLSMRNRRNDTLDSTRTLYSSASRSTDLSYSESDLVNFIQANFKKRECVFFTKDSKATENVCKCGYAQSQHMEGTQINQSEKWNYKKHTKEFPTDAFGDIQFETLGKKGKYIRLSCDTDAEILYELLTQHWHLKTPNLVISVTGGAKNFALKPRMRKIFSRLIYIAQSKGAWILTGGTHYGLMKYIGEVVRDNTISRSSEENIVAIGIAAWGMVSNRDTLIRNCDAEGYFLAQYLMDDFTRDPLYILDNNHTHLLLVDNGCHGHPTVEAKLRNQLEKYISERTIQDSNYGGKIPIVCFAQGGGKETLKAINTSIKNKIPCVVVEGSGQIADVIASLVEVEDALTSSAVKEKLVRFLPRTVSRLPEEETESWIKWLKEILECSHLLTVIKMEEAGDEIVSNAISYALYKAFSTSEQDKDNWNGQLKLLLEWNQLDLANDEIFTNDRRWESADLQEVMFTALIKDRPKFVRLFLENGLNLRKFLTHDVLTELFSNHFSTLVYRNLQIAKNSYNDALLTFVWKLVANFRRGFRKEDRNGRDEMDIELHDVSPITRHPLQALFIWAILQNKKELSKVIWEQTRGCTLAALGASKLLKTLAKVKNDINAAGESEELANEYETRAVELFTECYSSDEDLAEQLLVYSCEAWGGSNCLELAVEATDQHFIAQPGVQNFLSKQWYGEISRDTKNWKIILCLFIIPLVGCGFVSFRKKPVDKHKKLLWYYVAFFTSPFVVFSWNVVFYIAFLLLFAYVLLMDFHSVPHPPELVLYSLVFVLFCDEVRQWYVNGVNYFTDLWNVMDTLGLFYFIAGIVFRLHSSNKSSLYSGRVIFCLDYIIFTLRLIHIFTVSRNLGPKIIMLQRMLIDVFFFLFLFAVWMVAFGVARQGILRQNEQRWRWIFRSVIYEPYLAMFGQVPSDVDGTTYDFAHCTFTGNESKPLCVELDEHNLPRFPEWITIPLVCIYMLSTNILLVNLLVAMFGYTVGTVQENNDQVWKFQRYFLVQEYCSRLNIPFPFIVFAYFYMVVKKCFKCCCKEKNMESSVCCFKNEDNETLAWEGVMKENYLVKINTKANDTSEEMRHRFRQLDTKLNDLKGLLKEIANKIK

For the compound `CC(C)=CCC/C(C)=C/CC/C(C)=C/CSc1ccccc1C(=O)O` [SALIRASIB], the outcome in data set [1] was inactive. Moreover, the results for the EC50 in [2] and in data set [3] were 7 µM and 0.8 µM, respectively. In addition, the outcome in [4] was Active.
`O=C(O)c1cc([N+](=O)[O-])ccc1NCCCc1ccccc1` [5-NITRO-2-PHENYLPROPYLAMINOBENZOIC ACID [NPPB]]: in [1], the result was inactive. In addition, the EC50 came to 0.6 µM in [3] and 0.32 µM in data set [5]. For the same compound, in [4], the result was Active.
As to `O=C(NCc1ccc(Cl)cc1)[C@@H]1CCCN1S(=O)(=O)c1ccc(F)cc1`, the outcome in data set [6] and in [7] was inactive. For the same compound, the IC50 in data set [8] was found to be 10 µM.
As to `CCCN(CCC)S(=O)(=O)c1ccc(C(=O)O)cc1` [PROBENECID], the outcome in data set [9] was Active. Also, the result in data set [10] and in data set [12] was inactive. In data set [11], the EC50 worked out at 4200 µM.
With `COC(=O)c1ccccc1NC(=O)CCOc1ccccc1`, the outcome in data set [13], in [16] and in data set [18] was inactive. Besides, the outcome in data set [14] was Active. The Activity in [15] came out at 12%; in data set [19], 45%. In data set [17], this compound showed a pKa of 11.9.

The EC50 is the concentration that produces a half-maximal response. The term IC50 denotes the concentration that gives 50% inhibition. Usually pKa stands for the negative logarithm of the acid dissociation constant.
